Results pooled from the literature.
Compare with care: the assays were run in different laboratories.
Target: Casein kinase II subunit alpha' (CSNK2A2, Homo sapiens, UniProt P19784)

Compound | observed | mode | method | tested at | measurement | result
CCS(=O)(=O)c1cc2cc(C[C@](O)(CC(C)(C)c3ccc(F)cc3C(N)=O)C(F)(F)F)[nH]c2cn1 | cell-free assay | – | competition with immobilised ligand | 1 µM | remaining binding | 92%
CCN(CC)CCNC(=O)c1c(C)[nH]c(/C=C2\C(=O)Nc3ccc(F)cc32)c1C | enzyme activity | inhibitor | – | 0.3 µM | inhibition | -22%
CCCOc1ccc(OC)c(F)c1C(=O)c1ccc(C(=O)N[C@@H]2CNC[C@H]2NC(=O)c2ccc3[nH]ncc3c2)cc1 | enzyme activity | inhibitor | – | 10 µM | remaining activity | 93%
O=C(NCCCC1CCCCC1)c1ccc(CNC(=O)c2cnn(-c3ccccc3)c2C(F)(F)F)cc1 | cell-free assay | – | competition with immobilised ligand | 0.1 µM | remaining binding | 88%
CNC(=O)c1cc(Oc2ccc(NC(=O)Nc3ccc(Cl)c(C(F)(F)F)c3)cc2)ccn1 | enzyme activity | inhibitor | – | 10 µM | inhibition | -30%
COc1cc2ncnc(Nc3ccc(Oc4ccccc4)cc3C)c2cc1OC | enzyme activity | inhibitor | – | 1 µM | inhibition | 7%
Cc1cnc(NC2CCOCC2)nc1-n1cnc(C(=O)NC(CN)c2cc(F)cc(Cl)c2)c1 (stereo not drawn) | enzyme activity | inhibitor | radiometric | 1 µM | remaining activity | 97%
O=C(Nc1cnn(-c2csc(C(=O)NC3COC3)c2)c1)Nc1c(F)cccc1Cl | enzyme activity | inhibitor | – | 5 µM | remaining activity | 96.6%
CCCCNc1ncc2c(-c3ccc(F)cc3)nn(C[C@H]3CC[C@H](N)CC3)c2n1 | target engagement in cells | inhibitor | chemoproteomics | 20 mM | inhibition | -43.5%
Cc1cc(NC(=O)c2cccc3cc(-c4cccc5[nH]nc(N)c45)ccc23)ccc1F | enzyme activity | inhibitor | – | 0.1 µM | activity vs control | 109%
Cn1cnc(Br)c1C1=CN(c2ncnc3[nH]cnc23)CCS1 | enzyme activity | inhibitor | radiometric | 2 µM | inhibition | 46.5%
Cc1ccc(C(=O)Nc2ccc(CN3CCN(C)CC3)c(C(F)(F)F)c2)cc1C#Cc1cnc2cccnn12 | enzyme activity | inhibitor | – | 23.5 nM | remaining activity | 94%
CS(=O)(=O)c1cc(C2(NC(=O)c3cncc4c3cnn4-c3ccc(F)cc3)CC2)ccn1 | cell-free assay | – | competition with immobilised ligand | 1 µM | remaining binding | 80%
N#CCCc1ccc2c(c1)-c1[nH]c3ccc([N+](=O)[O-])cc3c1CC(=O)N2 | cell-free assay | – | – | 0.5 µM | remaining signal | 92.9%
O=C(Nc1cnn(-c2csc(C(=O)NC3COC3)c2)c1)Nc1ccccc1Cl | enzyme activity | inhibitor | – | 5 µM | remaining activity | 97.3%
Cc1ccc(NC(=O)c2ccc(C)c(C(F)(F)F)c2)cc1C#Cc1nn(C2CCC(O)CC2)c2ncnc(N)c12 (stereo not drawn) | cell-free assay | inhibitor | – | 10 µM | remaining signal | 92%
CC(=O)C1=C(C)N(c2cccc(C(F)(F)F)c2)C(=O)N[C@@H]1c1ccc(C#N)nc1 | cell-free assay | – | competition with immobilised ligand | 1 µM | remaining binding | 75.7%
C=CC(=O)Nc1cc(Nc2nccc(Nc3cc(Cl)c(F)cc3C(C)(C)O)n2)c(OC)cc1N1CC[C@@H](N(C)C)C1 | enzyme activity | inhibitor | – | 1 µM | inhibition | -6%
Nc1c(C(=O)NCc2ccc(C(=O)NCCCC3CCCCC3)cc2)cnn1-c1ccccc1 | cell-free assay | – | competition with immobilised ligand | 0.1 µM | remaining binding | 100%
CC(C)(C)c1nc2c(s1)c1nc(N)ncc1c1ccc(NS(=O)(=O)c3c(F)cccc3F)c(F)c12 | enzyme activity | inhibitor | radiometric | 1 µM | remaining activity | 94%
CSc1cccnc1N1CCN(Cc2nc3ccccc3[nH]2)CC1 | cell-free assay | – | competition with immobilised ligand | 1 µM | remaining binding | 100%
O=C1Nc2ccc(Cl)cc2C1=Cc1cc(Cl)c(O)c(Cl)c1 | cell-free assay | – | – | 0.5 µM | remaining signal | 33.3%
CCCOc1ccc([C@H]2[C@H](C(=O)O)[C@@H](c3ccc4c(c3)OCO4)CN2CC(=O)Nc2c(CC)cccc2CC)cc1 | cell-free assay | – | competition with immobilised ligand | 1 µM | remaining binding | 87%
Cc1ccc(Nc2nccc(N(C)c3ccc4c(C)n(C)nc4c3)n2)cc1S(N)(=O)=O | enzyme activity | inhibitor | – | 0.3 µM | inhibition | -13%
